Compound activity (PubChem)
DDE Tn6 FP inh – inhibitors of Tn6 peptide binding to fibrin DD(E), primary screen, biochemical, fluorescence polarization, human fibrin, Tn6 probe; Fibrinogen beta chain (Homo sapiens), P02675; AID 720509, 2013; inhibition, % at 8.3 µM; Fibrin DD(E) TRITC-Tn6 fluorescence polarization displacement; 370,000 tested, 0.21% active;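 active = inhibition above a per-campaign cutoff: mean of compounds within control limits plus 3 SD, cut at about 15% in these data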;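 note: 0% = median of all compound wells on the plate and 100% = blocking peptide control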
TCR CD3 inh – inhibitors of human TCR-CD3 interaction, primary screen, biochemical, fluorescence, TAMRA-labeled TCR probe; T-cell receptor (TCR); inhibition, % at 9.4 µM; 360,000 tested, 0.37% active; AID 651800, 2012; in the data active = inhibition above about 19%;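 note: recombinant mutant TCR 2C K166C tagged with TAMRA read by polarization; 0% = receptor in buffer alone and 100% = receptor with positive control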
DDE Tn7 FP inh – inhibitors of Tn7 peptide binding to fibrin DD(E), primary screen, biochemical, fluorescence polarization, human fibrin, Tn7 probe. inhibition, % at 8.3 µM. FP displacement of FITC-Tn7 peptide from fibrin DD(E); 0% = median of compound wells per plate. 370,000 tested, 0.13% active;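 active = inhibition above the mean of compounds falling within the control limits plus 3 SD of them, cut at about 14% in these data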;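 note: 0% = plate median of compound wells and 100% = 10 µM Aha-Tn7 peptide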
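Assay system: human fibrin DD(E). Input: DD(E) 2 µM final. Medium: Tris buffer with calcium and detergent, pH 7.8. Compound dosing: single point at 8.3 µM. Timing: 10 min plus 3 h, room temperature. Technique: fluorescence polarization of the labelled Tn7 tracer. Read-out: percent inhibition. Replicates: singlicate testing.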
HTRA1 inhibitor – HTRA1 serine protease inhibitors, primary screen, biochemical, fluorescence polarization, HTS; recombinant HTRA1, FP-rhodamine activity-based probe; inhibition, % at 5.96 µM; 340,000 tested, 0.5% active; AID 504803, 2011; in the data active = inhibition above about 36%;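 note: 0% = enzyme with DMSO and 100% = wells lacking enzyme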
SIAE primary – human SIAE inhibitors, primary screen, biochemical, fluorescence polarization, FP-Rh probe, 1536-well HTS; inhibition, % at 9.66 µM; Sialate O-acetylesterase (Homo sapiens), Q9HAT2; SIAE FP-Rh probe binding; 370,000 tested, 0.69% active;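 active = inhibition above a cutoff: mean of compounds within the control limits plus 3 SD of those, cut at about 17% in these data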;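 note: 0% = plate median of compound wells and 100% = probe without SIAE protein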
ABHD4 inh – ABHD4 inhibitors, primary screen, biochemical, fluorescence polarization, mouse | (Lyso)-N-acylphosphatidylethanolamine lipase (Mus musculus), Q8VD66 | purified mABHD4, FP-Rh probe fluorescence polarization | inhibition, % at 8.92 µM | 370,000 tested, 0.54% active;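 active = inhibition exceeding the mean over every tested compound plus 3 SD, cut at about 30% in these data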;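 note: 0% = plate median of compound wells and 100% = S159A mutant with DMSO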
Target sequence (Q8VD66 whole entry, looked up): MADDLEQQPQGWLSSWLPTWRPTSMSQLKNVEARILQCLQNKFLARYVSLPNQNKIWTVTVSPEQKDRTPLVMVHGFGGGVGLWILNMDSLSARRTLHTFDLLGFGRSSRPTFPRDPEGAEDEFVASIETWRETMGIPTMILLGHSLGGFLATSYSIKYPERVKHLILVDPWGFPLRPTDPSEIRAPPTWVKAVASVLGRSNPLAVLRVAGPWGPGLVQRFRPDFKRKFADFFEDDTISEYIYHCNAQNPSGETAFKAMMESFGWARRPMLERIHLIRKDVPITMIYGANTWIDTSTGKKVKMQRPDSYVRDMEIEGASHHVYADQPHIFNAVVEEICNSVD
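Doses – 8.92 µM, single dose · Material – wild-type mouse ABHD4 protein · Replication – single well per compound (singlicate) · Measure – percent inhibition of probe binding, normalized to plate controls · Schedule – 45 min compound pre-incubation plus 60 min probe step, 25 °C · Detection – fluorescence polarization with parallel and perpendicular emission, 525/598 nm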
ABHD4 confirm – ABHD4 inhibitors, retest, confirmation, biochemical, fluorescence polarization, mouse | purified mABHD4, FP-Rh probe fluorescence polarization | shares compounds with ABHD4 inh | 1,800 tested, 55% active | inhibition, % at 8.92 µM;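 active = mean inhibition across replicates above the hit cutoff set in the primary screen, cut at about 30% in these data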;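 note: 0% = wild-type ABHD4 with DMSO and 100% = catalytically dead S159A mutant with DMSO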
The depositor's hits bear a star; x = no result shown. Most compounds without a hit are left out; they make up all but 1.8% or so of the library.

SMILES	DDE Tn6 FP inh	TCR CD3 inh	DDE Tn7 FP inh	HTRA1 inhibitor	SIAE primary	ABHD4 inh	ABHD4 confirm
O=C(OCC#CCSc1nnc(-c2cc3ccccc3cc2O)o1)c1ccc(F)cc1	0	x	5	x	-3	-6	x
O=C1c2ccccc2C2Cc3nnccc3CN12 (stereo not drawn)	2	5	-6	x	-6	-4	x
COc1cccc(N2CCN(S(=O)(=O)c3cc4c(cc3C)N(C)CCO4)CC2)c1	-8	1	2	-4	13	-17	x
COc1cccc(CNC(=O)[C@H]2CCCN2C(=O)[C@H]2CCCN2C(=O)c2cccc(Cl)c2)c1	-3	0	-6	x	0	4	x
Cc1ccc(C(=O)/C=C/c2ccc(-c3ccccc3[N+](=O)[O-])o2)cc1	2	-8	5	13	-2	36*	-3
COc1cc(/C=C2/C(=O)NN(c3cccc(C)c3)C2=O)cc([N+](=O)[O-])c1O	2	5	5	26	1	28	x
O=[N+]([O-])c1ccc(NN=Cc2ccc(O)cc2O)nc1	5	1	8	20	8	30*	30*
CCN(Cc1ccccc1)c1ccccc1	-1	3	1	0	3	2	x
O=c1c2cn[nH]c2[nH]c(=S)n1-c1ccccc1	7	-6	13	6	3	12	x
Cc1cccc(N=Cc2cc3c(cc2[N+](=O)[O-])OCO3)c1	5	2	4	40*	12	41*	26
CCOC(=O)c1c(NC(C)=O)sc2c(O)cccc12	-4	-1	-3	0	-6	-5	x
CC(C)(C)CC(C)(C)c1ccc(OCCOCC[N+](C)(C)Cc2ccccc2)cc1	4	3	3	16	2	36*	44*
CC(C)N1CC2(CC(c3ccccc3C(F)(F)F)=NO2)CN1C(=O)c1ccco1 (stereo not drawn)	-1	10	-6	5	-2	31*	21
CCOC(=O)c1c(-c2ccc(-c3ccccc3)cc2)csc1NC(=O)CNCCN(C)C	-12	-9	-3	30	11	30*	43*
CC(C)(C)c1ccc(-c2nnc(SCC(=O)Nc3cccc4ccccc34)n2Cc2ccco2)cc1	-3	x	-5	x	-13	-18	x
COc1ccc2ccccc2c1/C=N/Nc1ccc(Cl)c(C(=O)O)c1	-2	10	-4	7	14	37*	52*
COc1cc(N)c2ncccc2c1SC	6	-4	2	10	12	17	x
COc1ccc(CN2CCN(Cc3c[nH]c4ccccc34)CC2)c(OC)c1	-1	-2	1	3	7	33*	7
CN(CC(=O)Nc1ccc(F)cc1)C(=O)c1cc(-c2cccs2)nn1-c1ccccc1	-4	-6	4	-18	-11	4	x
N#C/C(=C\c1ccc(-c2ccccc2)o1)C(=O)Nn1cnnc1	1	-4	-1	-3	-16	47*	1
COc1ccc(/C=C/C(=O)Nc2cccnc2Cl)cc1	-1	9	6	8	-4	97*	-4
